The values that follow come from ChEMBL document CHEMBL1133612, “Analogues of amonafide and azonafide with novel ring systems” (J Med Chem, 2000).

In general, IC50 refers to the midpoint of a concentration-inhibition curve.

Common to all, as to format: functional, cell-based
The subject of experiment [1] is MCF7. In words: Tested for inhibitory activity against human tumor cell line MCF7, a strain resistant to mitoxantrone of breast carcinoma using sulforhodamine B assay. (In general: Sulforhodamine B stains cellular protein and so reports cell mass.)
The test system of the next experiment is UACC-375. Description: Tested for inhibitory activity against human tumor cell line UA375 of melanoma using sulforhodamine B assay.
In experiment [2] the test system is L1210. Description: Tested for inhibitory activity against murine cell line […] leukemia, a strain sensitive to doxorubicin using MTT assay. Conditions: Mus musculus. The method in brief:
(§1)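 Murine L1210 leukaemia cells were tested as a drug-sensitive strain and as a multiple drug-resistant strain that is P-glycoprotein positive. Growth inhibition in both strains was read by MTT assay.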
(Tetrazolium dyes change colour on reduction, which living cells bring about.)

Experiment [3] concerns MCF7. Description: Tested for inhibitory activity against human tumor cell line MCF7, a strain sensitive to doxorubicin of breast carcinoma using sulforhodamine B assay.
Experiment [4] relates to WiDr. In words: Tested for inhibitory activity against a sensitive strain of human colon carcinoma WiDr using sulforhodamine B assay (it is MRP positive but non-P-glycoprotein).
The test system of experiment [5] is WiDr. In words: Tested for inhibitory activity against a multi drug resistant (MDR) strain of human colon carcinoma WiDr using sulforhodamine B assay (it is MRP positive but non-P-glycoprotein).
Experiment [6] relates to L1210. Description: Tested for inhibitory activity against murine cell line […] leukemia, a strain resistant to doxorubicin using MTT assay. To be noted: Mus musculus. The method in brief: as §1
The nature of experiment [7]: Tested for inhibitory activity against human tumor cell line A549 (a non small, drug resistant cell line that does not produce P-glycoprotein) of lung carcinoma using sulforhodamine B assay.
A further experiment deals with OVCAR-3. In words: Tested for inhibitory activity against human tumor cell line OVCAR-3 a resistant ovarian carcinoma using sulforhodamine B assay.
Experiment [8] relates to MCF7. In words: Tested for inhibitory activity against human tumor cell line D40, a strain resistant to doxorubicin of breast carcinoma using sulforhodamine B assay.

As for `CN(C)CCN1C(=O)c2cccc3c2c(cc2ncccc23)C1=O`, the IC50 with MCF7 [1] turned out to be 230 nM; in the experiment on UACC-375, 617 nM; with L1210 [2], 493 nM; with MCF7 [3], 170 nM; in the experiment with WiDr [4], 110 nM; with WiDr [5], 260 nM. Moreover, the half-inhibitory concentration (IC50) in the experiment on L1210 [6] was 367 nM; in [7] it was 32 nM; in the experiment on OVCAR-3, 986 nM; in the experiment with MCF7 [8], 320 nM.
